{"source": "ChEMBL document CHEMBL4422613", "about": "“Amarisolide F, an Acylated Diterpenoid Glucoside and Related Terpenoids from Salvia amarissima” (J Nat Prod, 2019)", "key": {"Homo sapiens [1]": {"organism": "Homo sapiens", "test": "Inhibition of MDR protein in human MCF7/Vin cells cultured in absence of vinblastine assessed as reversal fold at 25 ug/ml after 72 hrs by sulforhodamine B assay", "type": "cell-based"}, "Homo sapiens [2]": {"organism": "Homo sapiens", "test": "Inhibition of MDR protein in human MCF7/Vin cells cultured in presence of vinblastine assessed as reversal fold at 25 ug/ml after 72 hrs by sulforhodamine B assay", "type": "cell-based"}, "Homo sapiens [3]": {"organism": "Homo sapiens", "test": "Inhibition of MDR protein in human MCF7/Vin cells cultured in absence of vinblastine assessed as reversal fold after 72 hrs by sulforhodamine B assay", "type": "cell-based"}, "Homo sapiens [4]": {"organism": "Homo sapiens", "test": "Inhibition of MDR protein in human MCF7/Vin cells cultured in presence of vinblastine assessed as reversal fold after 72 hrs by sulforhodamine B assay", "type": "cell-based"}, "Homo sapiens [5]": {"organism": "Homo sapiens", "test": "Inhibition of MDR protein in human MCF7/Vin cells cultured in absence of vinblastine assessed as reversal fold at 5 ug/ml after 72 hrs by sulforhodamine B assay", "type": "cell-based"}, "Homo sapiens [6]": {"organism": "Homo sapiens", "test": "Inhibition of MDR protein in human MCF7/Vin cells cultured in presence of vinblastine assessed as reversal fold at 5 ug/ml after 72 hrs by sulforhodamine B assay", "type": "cell-based"}, "MDA-MB-231": {"system": "MDA-MB-231", "test": "Cytotoxicity against human MDA-MB-231 cells after 72 hrs by sulforhodamine B assay", "type": "functional, cell-based", "conditions": "MDA-MB-231, 72 h"}, "HeLa": {"system": "HeLa", "test": "Cytotoxicity against human HeLa cells after 72 hrs by sulforhodamine B assay", "type": "functional, cell-based"}, "HCT-15": {"system": "HCT-15", "test": "Cytotoxicity against human HCT15 cells after 72 hrs by sulforhodamine B assay", "type": "functional, cell-based", "conditions": "HCT-15, 72 h"}, "HCT-116": {"system": "HCT-116", "test": "Cytotoxicity against human HCT116 cells after 72 hrs by sulforhodamine B assay", "type": "functional, cell-based", "conditions": "HCT-116, 72 h"}, "MCF7": {"system": "MCF7", "test": "Cytotoxicity against human MCF7 cells after 72 hrs by sulforhodamine B assay", "type": "functional, cell-based", "conditions": "MCF7, 72 h", "outline": "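Cells kept in RPMI 1640 with 10% FBS at 37 °C, 5% CO2 in humidified air. Log-phase cells were treated in triplicate with compound at 0.4–42.1 μM for 72 h.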"}, "Homo sapiens [7]": {"organism": "Homo sapiens", "test": "Inhibition of MDR protein in human MCF7/Vin cells cultured in absence of vinblastine assessed as reversal fold at 42.1 uM after 72 hrs by sulforhodamine B assay", "type": "cell-based", "outline": "(§1)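 Sensitive MCF-7 and MDR MCF-7/Vin cells in RPMI 1640 with 10% FBS at 37 °C, 5% CO2. The Vin+ stock was kept in medium with […] vinblastine and the Vin− stock in vinblastine-free medium. Cells were exposed to vinblastine (0.7 nM–11 μM) with or without compound (42.1 μM) for 72 h.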"}, "Homo sapiens [8]": {"organism": "Homo sapiens", "test": "Inhibition of MDR protein in human MCF7/Vin cells cultured in presence of vinblastine assessed as reversal fold at 42.1 uM after 72 hrs by sulforhodamine B assay", "type": "cell-based", "outline": "as §1"}}}
{"smiles": "C[C@@H]1C(=O)CC2=C(/C=C\\C=C\\[C@@]13C[C@@H](O)c1ccoc1[C@H]3O)C(=O)OC2", "values": [{"measurement": "fold change (FC)", "setting": "Homo sapiens [1]", "value": 8440}, {"measurement": "fold change (FC)", "setting": "Homo sapiens [2]", "value": 10700}]}
{"smiles": "CC(=O)O[C@H]1O[C@@H](c2ccoc2)C[C@]12[C@H](C)C(=O)C[C@@]13COC(=O)C1=CC=C[C@H]32", "values": [{"measurement": "fold change (FC)", "setting": "Homo sapiens [3]", "value": 54}, {"measurement": "fold change (FC)", "setting": "Homo sapiens [4]", "value": 2.6}]}
{"smiles": "COC(=O)[C@H]1[C@H]2C[C@@H]3c4[nH]c5cc(OC)ccc5c4CCN3C[C@H]2C[C@@H](OC(=O)c2cc(OC)c(OC)c(OC)c2)[C@@H]1OC", "values": [{"measurement": "fold change (FC)", "setting": "Homo sapiens [5]", "value": 5}, {"measurement": "fold change (FC)", "setting": "Homo sapiens [6]", "value": 29.2}]}
{"smiles": "O=C1C=CC[C@]2(O)C(=O)OC[C@@]12CCc1ccc(-c2ccoc2)oc1=O", "values": [{"measurement": "fold change (FC)", "setting": "Homo sapiens [3]", "value": 3.1}, {"measurement": "fold change (FC)", "setting": "Homo sapiens [4]", "value": 5.8}]}
{"smiles": "CC(=O)OC[C@H]1O[C@@H](OC(=O)[C@H]2CC[C@@]34COC(=O)[C@@]3(O)CC=C[C@@]4(O)[C@@]2(C)CC(=O)c2ccoc2)[C@H](O)[C@@H](O)[C@@H]1O", "values": [{"measurement": "IC50", "setting": "MDA-MB-231", "value": "> 42", "unit": "µM"}, {"measurement": "IC50", "setting": "HeLa", "value": "> 42", "unit": "µM"}, {"measurement": "IC50", "setting": "HCT-15", "value": "> 42", "unit": "µM"}, {"measurement": "IC50", "setting": "HCT-116", "value": "> 42", "unit": "µM"}, {"measurement": "IC50", "setting": "MCF7", "value": "> 42", "unit": "µM"}, {"measurement": "fold change (FC)", "setting": "Homo sapiens [7]", "value": 2.1}, {"measurement": "fold change (FC)", "setting": "Homo sapiens [8]", "value": 12}]}
